The test system of data set [1] is Salmonella typhimurium TA100. Nature of the data set: The Mutagenicity in Salmonella typhimurium TA100 relative to Ronidazole.
A short description of data set [2]: Safety index. Format: toxicity. To be noted: read-out: Safety index. Summed up: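 Index derived as [(ED₅₀ of reference × mutagenicity of reference)]/(ED₅₀ × mutagenicity), using the antitrichomonal ED₅₀ and the TA100 mutagenicity (relative to reference) measured here.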
Another data set relates to Tritrichomonas suis. Nature of the data set: In vitro anti-trichomonal activity against Trichomonas foetus-Ortho strain-2. The class given is functional. Conditions: read-out: ED50 (the source's name). A digest of the protocol:
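Trichomonas foetus Ortho strain 2 was grown in Diamond's medium with gentamycin (24 μg/mL) and 10% calf serum. 2×10^6 trichomonads were added to 1.8 mL medium. Compound was given in water or Me₂SO (final ≤1%, with solvent controls) over a range bracketing the EC₅₀. Motile survivors were counted after 24 h at 37 °C. The value is the mean of two or three determinations.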

The subject of data set [3] is Salmonella typhimurium TA100. As to the kind of experiment: The Mutagenicity was determined in Salmonella typhimurium TA100 relative to compound 20; ND means not detectable.

The structures appear in SMILES notation. In brackets after ≈: the same amount, converted by molar mass.

In turn, `Cc1nc(COC(N)=O)n(C)c1[N+](=O)[O-]` returned a Mutagenicity in data set [1] of 2%. Besides, the selectivity ratio in data set [2] worked out at 20. For the same compound, in the data set on Tritrichomonas suis, the EC50 amounted to 1 µg/mL (≈ 4.67 µM).

In data set [1], `Cc1nc(-c2ccc(F)cc2)n(C)c1[N+](=O)[O-]` registered a Mutagenicity of 15%. Also, the selectivity ratio in data set [2] worked out at 0.27. Moreover, the EC50 in the data set on Tritrichomonas suis is 10 µg/mL (≈ 42.5 µM).

Compound `Cn1c(CO)nc(CCO)c1[N+](=O)[O-]` came in with a Mutagenicity in data set [1] of 1%. In addition, in data set [2], the selectivity ratio was 2. In addition, the EC50 in the data set on Tritrichomonas suis was found to be 20 µg/mL (≈ 99.4 µM).

Consider `Cc1nc(CCOC(=O)C(C)(C)C)c([N+](=O)[O-])n1C`, for which the Mutagenicity in data set [1] is 2.6%. The selectivity ratio in data set [2] is 1.4. Moreover, the EC50 in the data set on Tritrichomonas suis was 11 µg/mL (≈ 40.8 µM).

`Cc1nc(C)n(C)c1[N+](=O)[O-]` showed a Mutagenicity in data set [1] of 0.4%. The selectivity ratio in data set [2] came to 3.1. In addition, the EC50 with Tritrichomonas suis worked out at 32 µg/mL (≈ 206 µM).

With `Cc1nc(CCO)n(C)c1[N+](=O)[O-]`, the Mutagenicity in data set [1] worked out at 0.8%.

In the case of `Cn1c([N+](=O)[O-])cnc1CO`, in data set [1], the Mutagenicity worked out at 16%. The selectivity ratio in data set [2] is 1.6. Besides, the EC50 in the data set on Tritrichomonas suis worked out at 1.6 µg/mL (≈ 10.2 µM).

Consider `CC(=O)Oc1cc(C(=O)OCc2ncc([N+](=O)[O-])n2C)cc(OC(C)=O)c1OC(C)=O`, for which the Mutagenicity in data set [1] is listed as 26%. Further, the selectivity ratio in data set [2] was found to be 0.6. Besides, the EC50 in the data set with Tritrichomonas suis worked out at 2.35 µg/mL (≈ 5.4 µM).

With `Cn1c([N+](=O)[O-])cnc1-c1ccc(F)cc1`, the Mutagenicity in data set [1] is 300%. In data set [2], the selectivity ratio amounted to 0.53. In addition, the EC50 with Tritrichomonas suis came to 0.25 µg/mL (≈ 1.13 µM).

As to `CC(=O)Oc1cc(C(=O)OCCn2c([N+](=O)[O-])cnc2-c2ccc(F)cc2)cc(OC(C)=O)c1OC(C)=O`, the Mutagenicity in data set [1] worked out at 17%. The selectivity ratio in data set [2] stood at 0.6. In the data set with Tritrichomonas suis, the EC50 amounted to 3.9 µg/mL (≈ 7.37 µM).

As to `COc1cc(C(=O)OCCn2c([N+](=O)[O-])cnc2C)cc(OC)c1OC`, the Mutagenicity in data set [1] is 12%. The selectivity ratio in data set [2] came to 2.5. For the same compound, the EC50 in the data set on Tritrichomonas suis was 1.35 µg/mL (≈ 3.7 µM).

The compound `CC(=O)Oc1cc(C(=O)OCCn2c([N+](=O)[O-])cnc2C)cc(OC(C)=O)c1OC(C)=O` came in with a Mutagenicity in data set [1] of 0.23%. The selectivity ratio in data set [2] amounted to 26. The EC50 in the data set on Tritrichomonas suis was determined as 6.6 µg/mL (≈ 14.7 µM).

As for `Cc1nc(CCO)c([N+](=O)[O-])n1C`, the Mutagenicity in data set [1] amounted to 0.28%. Moreover, the selectivity ratio in data set [2] amounted to 71. Further, the EC50 in the data set with Tritrichomonas suis worked out at 2 µg/mL (≈ 10.8 µM).

In data set [1], `Cn1c(-c2ccc(F)cc2)nc(CCO)c1[N+](=O)[O-]` gave a Mutagenicity of 8%. In addition, the selectivity ratio in data set [2] worked out at 0.65. For the same compound, the EC50 with Tritrichomonas suis is 7.7 µg/mL (≈ 29 µM).

Regarding `Cn1c([N+](=O)[O-])cnc1COC(N)=O` [RONIDAZOLE], the Mutagenicity in data set [1] is 100%. Moreover, the selectivity ratio in data set [2] was found to be 1. Also, in the data set on Tritrichomonas suis, the EC50 was found to be 0.4 µg/mL (≈ 2 µM).

As to `Cc1ncc([N+](=O)[O-])n1CCO` [METRONIDAZOLE], in the data set with Tritrichomonas suis, the EC50 worked out at 0.4 µg/mL (≈ 2.34 µM).

As to `Cc1nc(C)n(CCO)c1[N+](=O)[O-]`, in data set [1], the Mutagenicity was determined as 0.3%. Also, the selectivity ratio in data set [2] amounted to 6.2. Besides, the EC50 in the data set with Tritrichomonas suis worked out at 21.5 µg/mL (≈ 116 µM).

In data set [1], `Cn1c([N+](=O)[O-])cnc1CCO` displayed a Mutagenicity of 19%.

Regarding `Cn1cnc(F)c1[N+](=O)[O-]`, in data set [1], the Mutagenicity is recorded as 16%. Moreover, the selectivity ratio in data set [2] is 0.7. The EC50 in the data set on Tritrichomonas suis was found to be 3.6 µg/mL (≈ 24.8 µM).

Take `Cc1ncc([N+](=O)[O-])n1C` [DIMETRIDAZOLE]: in data set [1], the Mutagenicity stood at 15%. Moreover, the selectivity ratio in data set [2] is 8.9. Moreover, the EC50 with Tritrichomonas suis is 0.3 µg/mL (≈ 2.13 µM).

In the case of `Cc1nc(F)c([N+](=O)[O-])n1C`, the EC50 with Tritrichomonas suis worked out at 14.5 µg/mL (≈ 91.1 µM). Also, the Mutagenicity result in data set [3] is “Not detectable”.

`Cc1nc(Br)c([N+](=O)[O-])n1C` yielded a Mutagenicity in data set [1] of 8%. Also, in data set [2], the selectivity ratio is 0.65. For the same compound, the EC50 in the data set on Tritrichomonas suis was determined as 0.75 µg/mL (≈ 3.41 µM).

As for `CC(=O)OCCc1nc(C)n(C)c1[N+](=O)[O-]`, the Mutagenicity in data set [1] came to 1%. The selectivity ratio in data set [2] was 14. Besides, the EC50 in the data set with Tritrichomonas suis was 2.8 µg/mL (≈ 12.3 µM).
